In ChEMBL document CHEMBL3526028 (Drug Metab Dispos, 2013):

Tests used:
[1] = Drug uptake in mouse brain ipsilateral cerebrum assessed as radiolabelled compound after 30 mins at 0.1 uM, intracerebral microinjection in presence 100 mM probenecid OAT inhibitor; assay type: ADME, tissue-based; settings: in vivo, other, 0.5 h
How it was run: (§1)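 Male C57BL/6 wild-type mice under ketamine 100 mg/kg plus xylazine 10 mg/kg i.p., on a stereotaxic frame. 0.2 µL was injected over 2 min into the S2 cortex, 3.8 mm lateral to bregma and 2.5 mm deep. Injectate: [3H]-drug plus [14C]-carboxyl-inulin, 10 nCi/ml each, in ECF buffer pH 7.4. Needle held 4 min. Ipsilateral cerebrum harvested at 30 min and counted by scintillation. Retention normalized to inulin. n=3-4.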

[2] = Drug uptake in mouse brain ipsilateral cerebrum assessed as radiolabelled compound after 30 mins at 0.1 uM, intracerebral microinjection in presence 100 mM benzylpenicillin OAT inhibitor; assay type: ADME, tissue-based; settings: in vivo, other, 0.5 h; how it was run: as §1
[3] = test system: Mus musculus; test: Brain efflux index in wild-type mouse assessed as transport of compound from ipsilateral cerebrum to the circulating blood across the blood-brain barrier at 10 nCi/ml, intracerebral microinjection after 30 mins in presence 100 mM benzylpenicillin OAT inhibitor; settings: other, 0.5 h
[4] = test system: Mus musculus; test: Brain efflux index in Bcrp1 deficient mouse assessed as transport of compound from ipsilateral cerebrum to the circulating blood across the blood-brain barrier at 10 nCi/ml, intracerebral microinjection after 30 mins relative to wild type; assay type: ADME, organism-based; settings: other, 0.5 h
How it was run: (§2)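 Intracerebral microinjection under ip ketamine (100 mg/kg)/xylazine (10 mg/kg). Stereotaxic needle at 3.8 mm lateral to bregma, 2.5 mm deep, into S2 cortex. 0.2 µL [3H]-drug (10 nCi/ml) with [14C]-carboxyl-inulin (10 nCi/ml) in ECF buffer pH 7.4 given over 2 min. Ipsilateral cerebrum taken at set times, homogenised in 5% BSA and counted by scintillation. Retained/injected ratio normalised to inulin; n=3-4.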

[5] = test system: Brain; test: Efflux clearance mouse brain measured per gm of tissue at 0.3 uCi/ml by in vitro brain slice uptake technique; assay type: ADME
[6] = test system: Mus musculus; test: Brain efflux index in wild type mouse assessed as transport of compound from ipsilateral cerebrum to the circulating blood across the blood-brain barrier at 10 nCi/ml, intracerebral microinjection after 30 mins in presence 100 mM probenecid OAT inhibitor relative to wild type; settings: other, 0.5 h
[7] = Elimination rate constant mouse brain at 10 nCi/ml
[8] = test system: Mus musculus; test: Brain efflux index in Bcrp1 deficient mouse assessed as transport of compound from ipsilateral cerebrum to the circulating blood across the blood-brain barrier at 10 nCi/ml, intracerebral microinjection after 30 mins; assay type: ADME, organism-based; settings: other, 0.5 h; how it was run: as §2
[9] = Drug uptake in mouse brain ipsilateral cerebrum assessed as radiolabelled compound after 30 mins at 0.1 uM, intracerebral microinjection; assay type: ADME, tissue-based; settings: in vivo, other, 0.5 h; how it was run: as §1
[10] = Drug uptake in mouse cerebrum
[11] = test system: Mus musculus; test: Brain efflux index in Mrp2 deficient mouse assessed as transport of compound from ipsilateral cerebrum to the circulating blood across the blood-brain barrier at 10 nCi/ml, intracerebral microinjection after 60 mins; assay type: ADME, organism-based; settings: other, 1 h; how it was run: as §2
[12] = test system: Mus musculus; test: Brain efflux index in Mrp2 deficient mouse assessed as transport of compound from ipsilateral cerebrum to the circulating blood across the blood-brain barrier at 10 nCi/ml, intracerebral microinjection after 30 mins relative to wild type; settings: other, 0.5 h
[13] = test system: Mus musculus; test: Brain efflux index in wild-type mouse assessed as transport of compound from ipsilateral cerebrum to the circulating blood across the blood-brain barrier at 10 nCi/ml, intracerebral microinjection after 30 mins in presence 100 mM probenecid OAT inhibitor; settings: other, 0.5 h
[14] = test system: Brain; test: Ratio of efflux clearance to clearance in brain measured in mouse at 0.3 uCi/ml by in vitro brain slice uptake technique; assay type: ADME, tissue-based
[15] = Elimination half life in mouse brain at 10 nCi/ml, icv; assay type: ADME, organism-based; settings: icv or intrathecal, read-out: beta t1/2 (converted)
How it was run: (§3)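 Intracerebral microinjection into the S2 cortex of anaesthetized mice, 0.2 µL of [3H]-drug (10 nCi/ml) with [14C]-carboxyl-inulin in ECF buffer. Ipsilateral cerebrum radioactivity was followed over time, up to 60 min for methotrexate. Elimination rate constant keff came from regression of percent remaining versus time, and half-life from keff. n=3-4.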

[16] = test system: Mus musculus; test: Brain efflux index in wild type mouse assessed as transport of compound from ipsilateral cerebrum to the circulating blood across the blood-brain barrier at 10 nCi/ml, intracerebral microinjection after 30 mins in presence 100 mM benzylpenicillin OAT inhibitor relative to wild type; settings: other, 0.5 h
[17] = test system: Mus musculus; test: Brain efflux index in wild type mouse assessed as transport of compound from ipsilateral cerebrum to the circulating blood across the blood-brain barrier at 10 nCi/ml, intracerebral microinjection after 30 mins; assay type: ADME, organism-based; settings: other, 0.5 h; how it was run: as §2
[18] = test system: Mus musculus; test: Brain efflux index in wild type mouse assessed as transport of compound from ipsilateral cerebrum to the circulating blood across the blood-brain barrier at 10 nCi/ml, intracerebral microinjection after 30 mins in presence of 50 mM unlabelled compound relative to wild type; settings: other, 0.5 h
[19] = test system: Mus musculus; test: Brain efflux index in wild type mouse assessed as transport of compound from ipsilateral cerebrum to the circulating blood across the blood-brain barrier at 10 nCi/ml, intracerebral microinjection after 30 mins in presence of 1 mM unlabelled compound relative to wild type; settings: other, 0.5 h
[20] = Drug uptake in mouse brain ipsilateral cerebrum assessed as radiolabelled compound after 30 mins at 0.1 uM, intracerebral microinjection in presence of 1 mM unlabelled compound; assay type: ADME, tissue-based; settings: in vivo, other, 0.5 h; how it was run: as §1
[21] = test system: Mus musculus; test: Brain efflux index in wild-type mouse assessed as transport of compound from ipsilateral cerebrum to the circulating blood across the blood-brain barrier at 10 nCi/ml, intracerebral microinjection after 30 mins in presence of 50 mM unlabelled compound; settings: other, 0.5 h
[22] = Drug uptake in mouse brain ipsilateral cerebrum assessed as radiolabelled compound after 30 mins at 0.1 uM, intracerebral microinjection in presence of 50 mM unlabelled compound; assay type: ADME, tissue-based; settings: in vivo, other, 0.5 h; how it was run: as §1
[23] = test system: Mus musculus; test: Brain efflux index in wild-type mouse assessed as transport of compound from ipsilateral cerebrum to the circulating blood across the blood-brain barrier at 10 nCi/ml, intracerebral microinjection after 30 mins in presence of 1 mM unlabelled compound; settings: other, 0.5 h
[24] = test system: Brain; test: Elimination half life in mouse brain; assay type: ADME, tissue-based; settings: in vivo; how it was run: as §3

Compound: CN(Cc1cnc2nc(N)nc(N)c2n1)c1ccc(C(=O)N[C@@H](CCC(=O)O)C(=O)O)cc1 [METHOTREXATE]
- Drug uptake [1]: 75.8%
- Drug uptake [2]: 90%
- BEI [3]: 13.7%
- BEI [4]: 72.7%
- CL [5]: 20.23 µL/min/g
- BEI [6]: 37.9%
- k el [7]: 0.000397 s⁻¹
- BEI [8]: 46.4%
- Drug uptake [9]: 36.2%
- Drug uptake [10]: 3.2%
- BEI [11]: 57.2%
- BEI [12]: 90%
- BEI [13]: 24.2%
- Ratio [14]: 0.05
- half-life [15]: 28.8 min
- BEI [16]: 21.4%
- BEI [17]: 63.8%

Compound: Nc1nc2[nH]cc(CCc3ccc(C(=O)N[C@@H](CCC(=O)O)C(=O)O)cc3)c2c(=O)[nH]1 [PEMETREXED]
- Drug uptake [1]: 72.4%
- Drug uptake [2]: 90%
- BEI [18]: 8.8%
- BEI [3]: 12.2%
- BEI [4]: 89.7%
- BEI [19]: 57.8%
- Drug uptake [20]: 71.7%
- CL [5]: 11.04 µL/min/g
- BEI [6]: 56.5%
- k el [7]: 0.000297 s⁻¹
- BEI [8]: 43.9%
- Drug uptake [9]: 51.1%
- BEI [21]: 4.3%
- Drug uptake [22]: 95.7%
- BEI [11]: 58.3%
- BEI [23]: 28.3%
- BEI [13]: 27.6%
- half-life [15]: 39 min
- BEI [16]: 25%
- BEI [17]: 48.9%

Compound: CCCC(CCC)C(=O)O [VALPROIC ACID]
- beta t1/2 [24]: 2 min
